Screening results: PubChem BioAssay, The Scripps Research Institute Molecular Screening Center
Compounds with a hit are over-represented: about 2.5% of the library has one in this group of screens.
TRPML3 agonist: human mucolipin-3 channel agonism; Q8TDD5; HEK293 TRPML3-YFP, Fluo-8 calcium fluorescence; 100% = the carbachol control signal; activation, % at 3 µM; hit rate 0.29% among 220,000; AID 1448;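 active means activation above its plate's cutoff, the mean activation of the plate's test wells plus 3 SD, cut at about 12% in these data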;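 further: 0% = DMSO only wells and 100% = carbachol wells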
Target sequence (Q8TDD5 whole entry, looked up): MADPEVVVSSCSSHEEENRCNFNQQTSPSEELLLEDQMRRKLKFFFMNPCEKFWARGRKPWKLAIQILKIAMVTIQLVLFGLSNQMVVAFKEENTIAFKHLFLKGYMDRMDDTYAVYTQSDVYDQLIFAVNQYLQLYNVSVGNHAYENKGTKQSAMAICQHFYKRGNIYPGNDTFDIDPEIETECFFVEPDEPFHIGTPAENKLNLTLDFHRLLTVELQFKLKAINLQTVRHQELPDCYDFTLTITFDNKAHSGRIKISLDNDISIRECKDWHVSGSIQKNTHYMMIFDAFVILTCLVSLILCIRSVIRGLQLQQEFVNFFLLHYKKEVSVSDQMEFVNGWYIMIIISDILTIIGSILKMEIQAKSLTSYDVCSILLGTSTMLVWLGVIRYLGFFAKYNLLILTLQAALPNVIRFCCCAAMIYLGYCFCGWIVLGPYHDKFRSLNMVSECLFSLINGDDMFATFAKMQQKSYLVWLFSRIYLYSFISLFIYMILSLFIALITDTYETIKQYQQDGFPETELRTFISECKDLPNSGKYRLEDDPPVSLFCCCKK
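Test system – HEK293 line with stable expression of human TRPML3-YFP channel · Control set – carbachol 87 µM final as high control (100%), DMSO as low control (0%) · Signal – Fluo-8 calcium dye fluorescence, ex 470-495, em 515-575 nm · Incubation – 1-h 37 °C dye load, 5-s basal, 120-s post-compound reads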
CHO parental Ca: signal in parental CHO cells, OX1R antagonist counter-screen; parental CHO-K1, ATP-induced calcium, Fluo-8 fluorescence; inhibition, % at 5.6 µM; AID 463079; hit rate 0.63% among 330,000;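 active means inhibition above that plate's mean sample inhibition plus 3 SD, cut at about 26% in these data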;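 further: 0% = ATP-challenged DMSO wells and 100% = DMSO wells without ATP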
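Test system: untransfected parental CHO cell line; also added: ATP stimulus; dosing: 5.6 µM, single dose; signal: calcium-sensitive Fluo-8 fluorescence; measure: percent inhibition of ATP-evoked calcium rise, normalized to controls; benchmarks: low control ATP plus DMSO, high control DMSO only; replication: one well per compound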
OX1R antag-1: OX1R (human) antagonism; hit rate 1.8% among 330,000; inhibition, % at 6.6 µM; OX1R-expressing cells, FRET antagonist read-out; O43613; in the data active means inhibition mostly above about 38%, no sharp cut-off; inactive means mostly below about 40%;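 further: 0% = agonist challenge alone and 100% = reference antagonist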
TRPN1 ag: activates the zebrafish TRPN1 channel; HEK293 zebrafish TRPN1-YFP, Fluo-8 calcium fluorescence; 100% = response to 87 µM carbachol; activation, % at 3 µM; hit rate 0.18% among 220,000; AID 1424;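 active means activation above its plate's cutoff, the mean activation of test wells on that plate plus 3 SD, cut at about 19% in these data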;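 further: 0% = DMSO alone and 100% = 87 µM carbachol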
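Control set: carbachol 87 µM as high control, DMSO as low control; system: HEK293 stable line with zebrafish TRPN1-YFP; read-out: % activation versus carbachol response; detection: intracellular calcium fluorescence with Fluo-8; doses: single test compound dose, 3 µM nominal, 0.3% DMSO; schedule: dye 1 h 37 °C plus 30 min RT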
OX1R antag-2: human HCRTR1 antagonism. hit rate 0.43% among 330,000. CHO/OX1R cells, Fluo-8 calcium fluorescence, orexin A. AID 434989. inhibition, % at 5 µM;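 active means inhibition above its plate's threshold, mean inhibition of all tested compounds on the plate plus 3 SD, cut at about 37% in these data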;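 further: 0% = orexin A challenge wells and 100% = SB-334867-A antagonist wells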
Active calls of the source: *; · = no result shown.

SMILES | TRPML3 agonist | CHO parental Ca | OX1R antag-1 | TRPN1 ag | OX1R antag-2
Fc1cccc(NC(=S)NCCc2ccccc2)c1 | 3 | 1 | 30 | 2 | -18
O=C(Nc1ccc(-c2nc3ccccc3o2)c(O)c1)c1cc(-n2cnnc2)ccc1Cl | 1 | 32* | 17 | 0 | 11
O=C(O)c1cccc(NS(=O)(=O)c2ccc(C3CCCCC3)cc2)c1 | 0 | -8 | 7 | -1 | 5
C/C=C(\C)C(=O)OC1CC(C)(C)C[C@H]2C3=CC[C@@H]4[C@@]5(C)CCC(O[C@@H]6O[C@@H](C(=O)O)[C@@H](O)C(O[C@@H]7OC[C@H](O)[C@@H](O)[C@@H]7O[C@@H]7OC(CO)C(O)[C@@H](O)[C@@H]7O)C6O[C@@H]6OC(CO)C(O)C(O)C6O)[C@@](C)(CO)[C@@H]5CC[C@]4(C)[C@]3(C)CC(O)[C@@]12CO (some centres undefined) | · | 41* | 9 | · | 45
O=C(NCc1ccccc1)c1ccc(N2CCC3(CC2)CC(c2ccc(Cl)cc2)=NO3)c([N+](=O)[O-])c1 | · | 3 | 25 | · | -24
CN(CC(=O)Nc1ccccc1Br)C(=O)COc1ccc2ccccc2c1 | · | -16 | 41* | · | 1
COc1ccccc1NC(=O)C(C)OC(=O)C1COc2ccccc2O1 (centres undefined) | · | -11 | 15 | · | -5
COc1ccccc1C(=O)NC(=S)Nc1cccnc1Cl | · | -22 | 47* | · | -9
COc1cc(C(=S)N2CCOCC2)cc(OC)c1OC(=O)c1cccc(C)c1 | · | -16 | 66* | · | 21
Cc1ccc(C2C(C#N)=C(N)Oc3cc(N)ccc32)cc1 (centres undefined) | · | -6 | 3 | · | 0
COC(=O)c1ccc2c(=O)[nH]c(COC(=O)c3[nH]c(C)c(C(C)=O)c3C)nc2c1 | · | -16 | 10 | · | -23
Nc1c(N2CCOCC2)cc(Cl)c2nonc12 | 0 | -3 | 15 | 0 | 1
COc1cccc(N=C2NC(=O)/C(=C/c3cc([N+](=O)[O-])ccc3O)S2)c1 | · | 12 | -7 | · | 16
O=C(NCC1CCCN1S(=O)(=O)c1cccs1)c1ccc(Cl)cc1 (centres undefined) | · | -10 | 16 | · | -22
COc1ccc(-c2[nH]ncc2-c2ccc(Cl)cc2)c(O)c1 | 0 | 72* | 12 | -1 | 20
NC(=O)C1CCN(C2=C(NS(=O)(=O)c3ccc(Br)cc3)C(=O)c3ccccc3C2=O)CC1 | · | -18 | 76* | · | -17
CNc1nc(Cl)c(SC)c(NCc2ccc(F)cc2)n1 | · | -31 | 27 | · | -24
O=c1oc2c3c4c(cc2c(C(F)(F)F)c1CCN1CCOCC1)CCCN4CCC3 | 10 | 9 | 4 | 20* | 14
CCOC(=O)C1(Cc2cccc(OC)c2)CCCN(C(=O)CCN2CCCO2)C1 (centres undefined) | · | -11 | 15 | · | -21
Cc1cc(NC(=O)CSc2nnc(C)o2)no1 | · | 15 | 1 | · | 0
COc1ccc(-c2nnc(SCC(=O)N3CCCC3)o2)c(OC)c1 | · | 5 | -1 | · | -16
Cn1c(=O)c2c(ncn2CC(=O)OCCCC(=O)c2ccc(Br)cc2)n(C)c1=O | · | 35* | 18 | · | 38
CCOC(=O)C1CCN(C(=O)COC(=O)c2c(C)c(CC)nc3ccccc23)CC1 | · | -28 | -5 | · | -24
NS(=O)(=O)c1ccc(NNC(=O)c2ccc(Br)o2)c([N+](=O)[O-])c1 | · | -4 | 58* | · | 10
CC(C)NC(=O)N(C)C[C@H]1Oc2c(NC(=O)c3ccc(-c4nccs4)cc3)cccc2C(=O)N([C@@H](C)CO)C[C@H]1C | · | -20 | 11 | · | -12
SMILES | TRPML3 agonist | CHO parental Ca | OX1R antag-1 | TRPN1 ag | OX1R antag-2
COc1ccc(OC)c(NC(=O)c2cc(-c3cc(Cl)ccc3O)n[nH]2)c1 | 0 | 35* | 101* | 3 | 97*
O=C1C(Nc2ccccc2)=C/C(=N/S(=O)(=O)c2cccs2)c2ccccc21 | -1 | -23 | 40 | -3 | -21
O=C(NCc1ccccc1)C1CCCN1S(=O)(=O)c1ccc(Cl)cc1 (centres undefined) | · | -27 | 7 | · | -20
CCOc1ccc(OCCNC(=O)c2oc3ccccc3c2COC)cc1 | · | -14 | 10 | · | -6
COc1ccc(Cc2nnc(NC(=O)c3cccc(F)c3)s2)cc1OC | · | -2 | 12 | · | -5
COc1cc(C(C)=O)ccc1COc1ccc(C(=O)O)cc1OC | 0 | 4 | 3 | 2 | -14
CC1CCCCN1C(=O)CCS(=O)(=O)c1cccc2nonc12 (centres undefined) | 0 | 14 | 71* | 2 | -1
COC(=O)c1cc(S(=O)(=O)N2CCC(C)CC2)cn1C | · | -11 | -1 | · | -9
Cc1ccc(OCCn2cnc3cc([N+](=O)[O-])ccc3c2=O)cc1 | 1 | -13 | 33 | 0 | -23
O=C(CNC(=O)c1cccs1)c1ccc([N+](=O)[O-])cc1 | 1 | -8 | 59* | 0 | 0
COc1cc(/C=C2\SC(=N)N(c3ccc4c(c3)OCO4)C2=O)cc(OC)c1O | 2 | -1 | 51* | 2 | -9
c1ccc(CNc2nc(NCc3ccccc3)c3ccccc3n2)cc1 | 7 | 75* | 7 | 16 | 89*
O=C(c1cc(C(=O)N2CCCC2)cc([N+](=O)[O-])c1)N1CCCC1 | · | -12 | 26 | · | -24
CC(Cc1cccs1)NC(=S)Nc1ccc(Cl)cc1 (centres undefined) | 6 | 19 | 60* | 11 | 1
Cc1c(NC(=O)COC(=O)CSc2ccc(C(N)=O)cc2[N+](=O)[O-])c(=O)n(-c2ccccc2)n1C | · | -4 | 71* | · | 2
COc1ccc(C(=O)O)cc1S(=O)(=O)NC(C)C12CC3CC(CC(C3)C1)C2 (centres undefined) | · | 34* | 2 | · | 45*
O=C1C(Cl)=C(NCCN2CCOCC2)C(=O)c2ccccc21 | · | 2 | 61* | · | 1
NC(=O)C1CCN(C2=C(Cl)C(=O)c3ccccc3C2=O)CC1 | 0 | 7 | 62* | 1 | 3
Cc1noc(C)c1COc1ccc(C(=O)N2CCC(C(N)=O)CC2)cc1 | · | 0 | 6 | · | -7
N=c1oc2c3c4c(cc2cc1C(=O)Nc1ccccc1)CCCN4CCC3 | 1 | 62* | 95* | 3 | 94*
CCC(C)(C)NC(=O)C(c1ccc(F)cc1)N(CCOC)C(=O)CCC(=O)Nc1nccs1 (centres undefined) | · | -19 | 20 | · | -22
OCCCc1nc2n(n1)C(c1ccccc1)C=C(c1ccc(F)cc1)N2 (centres undefined) | 0 | -8 | 9 | 0 | -5
CCCC(=O)NNc1c2ccccc2nc2ccccc12 | 0 | -15 | 5 | 0 | -8
CC(=O)NC(CC(=O)c1ccc([N+](=O)[O-])cc1)C(Cl)(Cl)Cl (centres undefined) | 1 | -7 | 76* | 2 | 3
O=C1NC(=Nc2ccccc2Cl)S/C1=C\c1cc([N+](=O)[O-])ccc1O | · | 14 | 72* | · | 7
CCOCCCn1cc(C(=O)c2cc(Br)ccc2O)cc(C#N)c1=O | 1 | -31 | 9 | 2 | -18
COCCNC(=O)c1cccc(OC2CCN(Cc3cccc(SC)c3)CC2)c1 | · | -19 | 12 | · | -38
CC(=O)Nc1ccc(NC(=O)C(C)OC(=O)CCCOc2ccc(Cl)cc2C)cc1 (centres undefined) | · | -22 | 53* | · | 0
